Source: PubChem BioAssay (The Scripps Research Institute Molecular Screening Center)
NR2E3 ag-1: agonists of human NR2E3 nuclear receptor | CHO-S Gal4-NCOR/VP16-NR2E3 two-hybrid, luciferase | Q9Y5X4 | actives 0.35% (n = 360,000) | inhibition of corepressor binding, % at 3.98 µM;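 active means inhibition above the mean of all tested compounds plus 3 SD, cut at about 70% in these data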;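 further: 0% = DMSO with NR2E3 transfected cells and 100% = cells lacking NR2E3 construct; higher means lower luciferase signal from less NR2E3 corepressor binding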
COUP-TFII inh: inhibitors of human COUP-TFII (NR2F2) | actives 0.7% (n = 370,000) | P24468 | HEK293T NGFI-A luciferase reporter, luminescence | inhibition, % at 8.6 µM;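 active means inhibition above a per-plate cutoff, mean inhibition of test wells between control levels plus 3 SD, cut at about 38% in these data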;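 further: cells cotransfected with COUP-TFII expression vector driving the NGFI-A reporter; 0% = median of COUP-TF2 test wells and 100% = reporter-only cells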
Target sequence (P24468 whole entry, looked up): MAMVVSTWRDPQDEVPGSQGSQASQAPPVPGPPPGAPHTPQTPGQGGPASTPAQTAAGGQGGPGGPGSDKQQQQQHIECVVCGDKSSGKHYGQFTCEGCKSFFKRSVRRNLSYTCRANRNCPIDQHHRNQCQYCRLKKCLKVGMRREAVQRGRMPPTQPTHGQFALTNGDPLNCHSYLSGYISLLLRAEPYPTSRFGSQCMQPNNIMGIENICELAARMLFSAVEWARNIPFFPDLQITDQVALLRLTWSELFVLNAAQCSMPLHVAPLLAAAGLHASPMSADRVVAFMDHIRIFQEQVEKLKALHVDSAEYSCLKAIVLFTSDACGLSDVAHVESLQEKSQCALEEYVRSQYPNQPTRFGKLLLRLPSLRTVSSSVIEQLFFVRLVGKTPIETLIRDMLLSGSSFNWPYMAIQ
NR2E3 ag-2: agonists of human nuclear receptor NR2E3 | GST-NR2E3/biotin-RetCOR TR-FRET, 1536-well | AID 2300 | actives 0.12% (n = 320,000) | inhibition of corepressor binding, % at 4.78 µM;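 active means percent inhibition above the cutoff of mean plus 3 SD of all tested compounds, set per screening campaign, cut at about 20% in these data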;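 further: 0% = DMSO wells and 100% = biotin wells as full block of FRET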
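Format: 1536-well format; test system: GST-NR2E3 and biotin-RetCOR proteins; read-out basis: percent inhibition of TR-FRET ratio; timing: 5 h incubation at 4 °C; detection: time-resolved FRET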
GalR3 antagonist: blocks the human galanin receptor 3 | inhibition, % at 3 µM | O60755 | actives 0.44% (n = 360,000) | HEK293 GalR3-CNG cAMP membrane potential fluorescence; galR3 body fused to GalR1 C-terminus;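 active means inhibition above the screen-wide average plus 3 SD, cut at about 13% in these data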;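 further: forskolin and galanin both at EC90 stimulate the cells; cAMP rise reported by CNG channel membrane potential dye signal; 0% = forskolin plus galanin with DMSO and 100% = forskolin alone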
SMARCA2 activ: activators of SMARCA2 function; activation, % at 9.1 µM; actives 1% (n = 370,000); MG213 cells, MMTV-luciferase reporter, dexamethasone, overnight; AID 652017; in the data active means activation above about 7.8%;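 further: 0% = vehicle wells and 100% = reference activator wells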
NR2E3 ag confirm: NR2E3 agonism confirmed in two-hybrid assay; shares compounds with NR2E3 ag-1; inhibition, % at 3.98 µM; actives 51% (n = 2,300); CHO-S mammalian two-hybrid NR2E3-NCOR, luciferase luminescence;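 active means average inhibition above a cutoff equal to the mean inhibition of all tested compounds plus one SD, cut at about 70% in these data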;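 further: 0% = DMSO in NR2E3 cells and 100% = DMSO in cells lacking NR2E3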
GAL4-VP16 luc: reduces GAL4-VP16 reporter signal in NR2E3 counterscreen; shares compounds with NR2E3 ag-1; CHO-S GAL4-VP16 luciferase reporter, luminescence; inhibition, % at 3.98 µM; actives 29% (n = 2,300);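 active means mean inhibition above a cutoff equal to the average over all tested compounds plus one standard deviation, cut at about 70% in these data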;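 further: luciferase from a UAS reporter driven by GAL4-VP16 transactivation; 0% = DMSO with VP16-transfected cells and 100% = DMSO with cells lacking VP16; higher means less reporter light so more repression of VP16 activity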
* = called active by the depositor. Most compounds without a hit are left out; they make up all but 2.2% or so of the library.

For NC(=O)C1CCN(c2ccnc(Cl)n2)CC1 the results were COUP-TFII inh 6.
Screening COC(=O)[C@]12C[C@H](CC(=O)NCc3ccc(OC)c(OC)c3)C(=O)N(CCc3ccc(OC)c(OC)c3)C1=C[C@H](C1CCCC1)O[C@@H]2C returned COUP-TFII inh -14 and SMARCA2 activ -2.
`COc1cc2c(cc1OC)C(c1ccc3c(c1)OCO3)CC(=O)N2` (centres undefined) gave NR2E3 ag-1 -16 and NR2E3 ag-2 2.
Cn1c2c(c(=O)n(C)c1=O)C(C(F)(F)F)(C(F)(F)F)N=C(c1ccc(Cl)cc1)N2 was read as NR2E3 ag-1 98*, NR2E3 ag-2 1, NR2E3 ag confirm 99* and GAL4-VP16 luc 90*.
For Cc1cc(C(=O)NC2CCCc3c2cnn3-c2cccc(C)c2C)no1 (centres undefined) the results were NR2E3 ag-1 12, COUP-TFII inh -16, NR2E3 ag-2 -1, GalR3 antagonist -4 and SMARCA2 activ -4.
For Clc1ccc([C@H]2OC[C@@]3(CNC4CCCCC4)CS[C@H](c4ccc(Cl)cc4)N23)cc1 the results were COUP-TFII inh -15 and SMARCA2 activ 0.
O=C(Nc1ccccc1Oc1ccccc1)NC1CCCCN(Cc2ccc(Cl)cc2)C1=O (centres undefined) was read as COUP-TFII inh 1 and SMARCA2 activ -2.
`C=C1[C@@H]2CC[C@H]3[C@]4(C)[C@@H](O)CC[C@@](C)(C(=O)OC)[C@H]4C[C@H](O)[C@]3(C2)[C@H]1O` gave COUP-TFII inh -14 and SMARCA2 activ -2.
For COc1cc2c(O)c3c(c(-c4ccc5c(c4)OCO5)c2cc1OC)C(=O)OC3 the results were NR2E3 ag-1 82*, COUP-TFII inh -40, NR2E3 ag-2 2, GalR3 antagonist -1, SMARCA2 activ 2, NR2E3 ag confirm 99* and GAL4-VP16 luc 43.
For CC1CCN(C(=O)c2[nH]cnc2C(=O)NCc2ccc(CNC(=O)OC(C)(C)C)cc2)CC1 the results were NR2E3 ag-1 9, COUP-TFII inh 9, NR2E3 ag-2 -1, GalR3 antagonist -6 and SMARCA2 activ -1.
Screening OC(c1ccc(Cl)c(F)c1)c1ncc(-c2cccc(F)c2)[nH]1 (centres undefined) returned NR2E3 ag-1 73*, COUP-TFII inh -7, GalR3 antagonist -5, SMARCA2 activ -1, NR2E3 ag confirm 66 and GAL4-VP16 luc 47.
`Brc1ccc2nc(-c3ccc(CN4CCC(c5nc6ccccc6[nH]5)CC4)cc3)c(-c3ccccc3)nc2c1` gave COUP-TFII inh 2, GalR3 antagonist -5 and SMARCA2 activ 3.
For O=C(Cc1ccccc1)NC1CCCc2c1cnn2-c1ccc(F)cc1F (centres undefined) the results were COUP-TFII inh 18.
`CCCN(CC1CC1)C(=S)NC(=O)c1cc(Br)ccc1Cl` gave NR2E3 ag-1 81*, COUP-TFII inh 7, GalR3 antagonist -5, SMARCA2 activ -5, NR2E3 ag confirm -1 and GAL4-VP16 luc 8.
`Cc1nnc(NC(=O)c2sc3ccccc3c2Cl)s1` gave NR2E3 ag-1 -185, COUP-TFII inh -41, NR2E3 ag-2 3, GalR3 antagonist -6 and SMARCA2 activ 5.
Screening COc1ccc(CCNC(=S)NCCc2ccc(OC)c(OC)c2)cc1OC returned NR2E3 ag-1 -11, COUP-TFII inh 2, NR2E3 ag-2 1, GalR3 antagonist -8 and SMARCA2 activ 0.
